Measurements from ChEMBL document CHEMBL1123417, “New structure-activity relationships of the quinolone antibacterials using the target enzyme. The development and application of a DNA gyrase assay” (J Med Chem, 1986).
In brackets after ≈: the same amount, converted by molar mass.

Assays:
DNA gyrase = DNA gyrase (Escherichia coli, UniProt P0AES4+P0AES6); assay: Inhibitory concentration in supercoiling inhibition Escherichia coli DNA gyrase assay; format: protein-complex assay; details: read-out: I50 (converted)
How it was run: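 Gyrase A and B subunits purified from E. coli H560, each titrated to fully supercoil relaxed Col E1 plasmid (~0.3 μg/mL). Drug in 0.1 N KOH, 40 min at 30 °C, then ATP for 10 min. SDS/proteinase K quench, 1% agarose gel, ethidium stain. Serial dilutions start at 200 μg/mL. I50 is the mean of the initial-inhibition and 100%-inhibition concentrations.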

[1] = target: DNA gyrase (Escherichia coli) (UniProt P0AES6+P0AES4)
Klebsiella pneumoniae = assay: Antibacterial activity against Klebsiella pneumonia (MGH-2)
Escherichia coli [2] = assay: Antibacterial activity against Escherichia coli (vogel)
Pseudomonas aeruginosa = assay: Antibacterial activity against Pseudomonas aeruginosa (UI-18)
Escherichia coli [3] = assay: Antibacterial activity against Escherichia coli (H560)
Staphylococcus aureus = assay: Antibacterial activity against Staphylococcus aureus (H228)
Streptococcus pneumoniae = assay: Antibacterial activity against Streptococcus pneumoniae (SV-1)

SMILES | IC50 (DNA gyrase) [µM] | gyrase cleavage conc [1] [µg/mL] | MIC (Klebsiella pneumoniae) [µg/mL] | MIC (Escherichia coli [2]) [µg/mL] | MIC (Pseudomonas aeruginosa) [µg/mL] | MIC (Escherichia coli [3]) [µg/mL] | MIC (Staphylococcus aureus) [µg/mL] | MIC (Streptococcus pneumoniae) [µg/mL]
CCn1cc(C(=O)O)c(=O)c2cnc(N3CCNCC3)nc21 [PIPEMIDIC ACID] | > 330 | 50 |  |  |  |  |  | 
COn1cc(C(=O)O)c(=O)c2cc3c(cc21)OCO3 [MILOXACIN] | 190 | 10 | 0.2 (≈ 0.76 µM) | 0.4 (≈ 1.52 µM) | 12.5 (≈ 47.5 µM) | 0.4 (≈ 1.52 µM) | 6.3 (≈ 23.9 µM) | 100 (≈ 380 µM)
CCn1cc(C(=O)O)c(=O)c2cc(F)c(N3CCCC3)nc21 | 16.4 | 2.5 | 3.1 (≈ 10.2 µM) | 3.1 (≈ 10.2 µM) | 6.3 (≈ 20.6 µM) | 0.4 (≈ 1.31 µM) | 0.2 (≈ 0.655 µM) | 3.1 (≈ 10.2 µM)
CCn1cc(C(=O)O)c(=O)c2cc3c(cc21)OCO3 [OXOLINIC ACID] | 95.7 | 10 |  |  |  |  |  | 
CCn1cc(C(=O)O)c(=O)c2cc(F)c(N3CCNCC3)c(F)c21 | 18.7 | 1 | 0.1 (≈ 0.296 µM) | 0.2 (≈ 0.593 µM) | 1.6 (≈ 4.74 µM) | 0.1 (≈ 0.296 µM) | 3.1 (≈ 9.19 µM) | 3.1 (≈ 9.19 µM)
CCn1nc(C(=O)O)c(=O)c2cc3c(cc21)OCO3 [CINOXACIN] | > 381 | 43 |  |  |  |  |  | 
CCn1cc(C(=O)O)c(=O)c2cc(F)c(N3CCSC3)nc21 | 201 | 5 | 0.4 (≈ 1.24 µM) | 0.1 (≈ 0.309 µM) | 1.6 (≈ 4.95 µM) | 0.4 (≈ 1.24 µM) | 0.05 (≈ 0.155 µM) | 1.6 (≈ 4.95 µM)
CCn1cc(C(=O)O)c(=O)c2ccc(-c3ccncc3)cc21 [ROSOXACIN] | > 34 | 2.5 | 0.4 (≈ 1.36 µM) | 0.2 (≈ 0.68 µM) | 6.3 (≈ 21.4 µM) | 0.2 (≈ 0.68 µM) | 0.4 (≈ 1.36 µM) | 12.5 (≈ 42.5 µM)
CCn1cc(C(=O)O)c(=O)c2cc(F)c(N3CCN(C(C)=N)CC3)cc21 |  | 2.5 | 1.6 (≈ 4.44 µM) | 0.8 (≈ 2.22 µM) | 1.6 (≈ 4.44 µM) | 0.2 (≈ 0.555 µM) | 6.3 (≈ 17.5 µM) | 12.5 (≈ 34.7 µM)
CN1CCN(c2c(F)cc3c(=O)c(C(=O)O)cn(CCF)c3c2F)CC1 [FLEROXACIN] | 10.3 | 2.5 |  |  |  |  |  | 
CCn1cc(C(=O)O)c(=O)c2c(N)nc(N3CCCC3)nc21 |  | 100 | > 100 | 100 (≈ 330 µM) | > 100 | 100 (≈ 330 µM) | 100 (≈ 330 µM) | 25 (≈ 82.4 µM)
CCn1cc(C(=O)O)c(=O)cc1/C=C/c1ccsc1 |  | 100 | > 100 | 25 (≈ 90.8 µM) | > 100 | 50 (≈ 182 µM) | > 100 | > 100
CCn1cc(C(=O)O)c(=O)c2cc(F)c(-n3cccc3)cc21 [IRLOXACIN] | 93.2 | 2.5 | 1.6 (≈ 5.33 µM) | 1.6 (≈ 5.33 µM) | 12.5 (≈ 41.6 µM) | 1.6 (≈ 5.33 µM) | 0.4 (≈ 1.33 µM) | 12.5 (≈ 41.6 µM)
CCn1cc(C(=O)O)c(=O)c2cc(F)c(N3CCSC3)cc21 |  | 5 | 0.4 (≈ 1.24 µM) | 0.2 (≈ 0.62 µM) | 3.1 (≈ 9.62 µM) | 0.2 (≈ 0.62 µM) | 0.2 (≈ 0.62 µM) | 12.5 (≈ 38.8 µM)
CCn1cc(C(=O)O)c(=O)c2ccc(N3CCNCC3)cc21 |  | 18 | 6.3 (≈ 20.9 µM) | 6.3 (≈ 20.9 µM) | 25 (≈ 83 µM) | 6.3 (≈ 20.9 µM) | > 50 | 50 (≈ 166 µM)
CCn1cc(C(=O)O)c(=O)c2cc(F)c(/C=N/N3CCN(C)CC3)nc21 |  | 100 | 25 (≈ 69.2 µM) | 25 (≈ 69.2 µM) | > 100 | 50 (≈ 138 µM) | 25 (≈ 69.2 µM) | 100 (≈ 277 µM)
CCn1cc(C(=O)O)c(=O)c2cc(F)c(N3CCCC3)cc21 | 85.4 | 5 | > 100 | 1.6 (≈ 5.26 µM) | > 100 | 1.6 (≈ 5.26 µM) | 0.8 (≈ 2.63 µM) | 12.5 (≈ 41.1 µM)
CCn1cc(C(=O)O)c(=O)c2cnc(N3CCCC3)nc21 [PIROMIDIC ACID] | > 347 | 38 |  |  |  |  |  | 
CCn1cc(C(=O)O)c(=O)cc1C |  | 100 | > 100 | > 100 | > 100 | > 100 | > 100 | > 100
CCn1cc(C(=O)O)c(=O)c2ccc(/C=N/O)nc21 |  | 100 | 12.5 (≈ 47.8 µM) | 12.5 (≈ 47.8 µM) | 100 (≈ 383 µM) | > 100 | 50 (≈ 191 µM) | 100 (≈ 383 µM)
CNn1cc(C(=O)O)c(=O)c2cc(F)c(N3CCN(C)CC3)cc21 [AMIFLOXACIN] | 18.8 |  | 0.2 (≈ 0.598 µM) | 0.1 (≈ 0.299 µM) | 0.8 (≈ 2.39 µM) |  | 1.6 (≈ 4.79 µM) | 12.5 (≈ 37.4 µM)
CCn1cc(C(=O)O)c(=O)c2cc(F)c(N3CCNCC3)nc21 [ENOXACIN] | 87.4 | 5 |  |  |  |  |  | 
CCOC(=O)N1CCN(c2nc3c(cc2F)c(=O)c(C(=O)O)cn3CC)CC1 |  | 18 | 50 (≈ 127 µM) | 25 (≈ 63.7 µM) | 200 (≈ 510 µM) | 50 (≈ 127 µM) | 3.1 (≈ 7.9 µM) | 100 (≈ 255 µM)
CCn1cc(C(=O)O)c(=O)c2cc(F)c(N3CCN(CCCN(C)C)CC3)cc21 |  | 50 | 6.3 (≈ 15.6 µM) | 6.3 (≈ 15.6 µM) | 12.5 (≈ 30.9 µM) | 3.1 (≈ 7.66 µM) | 12.5 (≈ 30.9 µM) | 25 (≈ 61.8 µM)
CCn1cc(C(=O)O)c(=O)c2cc(F)ccc21 |  | 50 | 1.6 (≈ 6.8 µM) | 0.8 (≈ 3.4 µM) | > 100 | 25 (≈ 106 µM) | > 100 | > 100
CCn1cc(C(=O)O)c(=O)c2cc(F)c(N3CCSCC3)cc21 |  | 5 | 0.2 (≈ 0.595 µM) | 0.1 (≈ 0.297 µM) | 0.8 (≈ 2.38 µM) | 0.1 (≈ 0.297 µM) | 0.006 (≈ 0.0178 µM) | 12.5 (≈ 37.2 µM)
